Reference: ChEMBL document CHEMBL1146516, “Isolation and characterization of polybrominated diphenyl ethers as inhibitors of microtubule assembly from the marine sponge Phyllospongia dendyi collected at Palau” (J Nat Prod, 2004)
Activity calls are given as the source filed them. The rule behind the calls is not given here.

Experiments:
Oocyte = assay: Inhibition of 1-methyladenine-stimulated meiotic maturation in Asterina pectinifera immature oocytes assessed as germinal vesicle breakdown at 100 uM after 60 mins; type: functional, cell-based; details: Patiria pectinifera
Method in brief: (§1)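 Immature oocytes from wild-caught Asterina pectinifera ovaries, 100 cells/mL; DMSO-dissolved sample added, held on ice 10 min, then 1-MeAde (1.25 µM, as added) added; incubated 20 °C for 60 min; germinal vesicle state scored under inverted microscope.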

Sus scrofa = species on record: Sus scrofa; assay: Inhibition of pig brain microtubule assembly at 100 uM
Method in brief: (§2)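 Microtubule protein purified from fresh porcine brain by repeated polymerization/depolymerization cycles in 100 mM MES, 1 mM EGTA, 0.5 mM MgCl2, 1 mM GTP, 1 mM 2-mercaptoethanol, pH 6.5; 1.3 mg/mL protein; DMSO-dissolved sample (final DMSO <2%); assembly followed by turbidity at 400 nm, 37 °C.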

[1] = Inhibition of 1-methyladenine-stimulated meiotic maturation in Asterina pectinifera immature oocytes assessed as germinal vesicle breakdown after 60 mins; type: functional, cell-based, Patiria pectinifera; details: oocyte; method in brief: as §1
[2] = Inhibition of pig brain microtubule assembly; set-up: species or system Sus scrofa; method in brief: as §2

SMILES | Activity (Oocyte) | Activity (Sus scrofa) | IC50 [1] | IC50 [2]
COc1cc(Br)c(Br)c(Br)c1Oc1cc(Br)cc(Br)c1OC | inactive | inactive |  | 
Oc1c(Br)cc(Br)cc1Oc1ccc(Br)cc1Br | inactive | inactive |  | 
COc1cc(Br)cc(Br)c1Oc1cc(Br)cc(Br)c1O | inactive | inactive |  | 
Oc1c(Br)cc(Br)cc1Oc1c(O)c(Br)c(Br)c(Br)c1Br |  |  | 3.6 µM | 29.6 µM
COc1c(Br)c(Br)c(Br)c(Br)c1Oc1cc(Br)cc(Br)c1O | inactive | inactive |  | 
Oc1c(Br)cc(Br)cc1Oc1c(Br)cc(Br)c(Br)c1O |  |  | 4.2 µM | 33.5 µM
COc1cc(Br)cc(Br)c1Oc1cc(Br)cc(Br)c1OC | inactive | inactive |  | 
COc1c(Br)c(Br)cc(Br)c1Oc1cc(Br)cc(Br)c1O | inactive | inactive |  | 
COc1cc(Br)cc(Br)c1Oc1c(Br)ccc(Br)c1O | inactive | inactive |  | 
Oc1cc(Br)c(Br)c(Br)c1Oc1c(Br)ccc(Br)c1O |  |  | 4.2 µM | 20.9 µM
COc1cc(Br)c(Br)c(Br)c1Oc1cc(Br)cc(Br)c1O | inactive | inactive |  | 
